Rows were chosen to be rich in hits. Some 9.6% of all compounds tested hit in one or more screens of this group.
TNAP inh noacc = TNAP (human) inhibition, acceptor-free conditions; P05186; purified TNAP, CDP-star luminescence, 30 min; inhibition, % at 20 µM; hit rate 0.26% among 200,000;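 active = tissue-nonspecific alkaline phosphatase inhibition above about 50% at 20 µM in the single-dose screen, limit read from the data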;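 note: 0% = DMSO negative control and 100% = EDTA positive control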
Target sequence (P05186 whole entry, looked up): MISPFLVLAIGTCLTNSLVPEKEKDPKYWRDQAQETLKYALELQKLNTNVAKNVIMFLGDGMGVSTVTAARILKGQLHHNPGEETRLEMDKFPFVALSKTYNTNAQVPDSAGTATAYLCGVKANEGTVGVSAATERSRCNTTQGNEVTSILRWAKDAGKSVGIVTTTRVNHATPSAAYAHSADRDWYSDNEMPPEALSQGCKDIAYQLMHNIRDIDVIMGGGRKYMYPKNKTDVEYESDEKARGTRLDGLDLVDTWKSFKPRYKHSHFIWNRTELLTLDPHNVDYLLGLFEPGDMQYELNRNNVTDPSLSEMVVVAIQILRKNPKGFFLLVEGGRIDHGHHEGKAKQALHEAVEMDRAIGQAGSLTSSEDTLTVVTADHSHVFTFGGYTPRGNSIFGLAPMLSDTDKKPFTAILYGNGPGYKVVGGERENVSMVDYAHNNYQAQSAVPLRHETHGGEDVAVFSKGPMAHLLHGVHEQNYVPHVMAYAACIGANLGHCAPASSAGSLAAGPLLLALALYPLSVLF
HCT116 PTEN-null = growth suppressors of cells with PTEN tumor suppressor deletion; AID 827; viability, % at 10 µM; HCT116 PTEN-null viability, CellTiter-Glo, 60 h; hits give low values; hit rate 1.2% among 140,000;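 active = viability at or below a set limit, 4 SD under the median of all tested compounds, cut at about 3.7% in these data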;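 note: PTEN knockout HCT116 line with beta catenin targeted HCT116 as companion control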
TNAP act hiacc = increases human TNAP activity under high phosphate acceptor concentration; 200,000 tested, under 10 active; activation factor at 20 µM; P05186; purified TNAP, CDP-star luminescence, 1 M DEA, 30 min; hits give high values; 0 = EDTA background, 1 = DMSO-only activity;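 active = activation factor at least 2 at 20 µM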
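system = human TNAP | amount = enzyme diluted 1/800 final | reagent = 100 µM CDP-star substrate | signal = luminescent substrate turnover signal | dosing = one dose, 20 µM | benchmarks = EDTA negative control, DMSO positive control | measure = activation factor | timing = 30 min reaction, room temperature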
bCat KO growth = beta-catenin-lacking colon tumor cell growth suppression; HCT116 beta-catenin knockout viability, CellTiter-Glo, 60 h; hits give low values; viability, % at 10 µM; hit rate 1.5% among 140,000; AID 818;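 active = viability at or under a set limit, the compound median less 4 SD, cut at about 6% in these data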;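 note: 0% = Hyamine 1622 control at 20 µM and 100% = untreated cell control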
L major viab = inhibitors of Leishmania major promastigote growth; inhibition, % at 10 µM; Leishmania major promastigotes, resazurin fluorescence viability; hit rate 9% among 200,000; in the data active = inhibition above about 50%;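 note: promastigotes grown with compound for 44 hours at 28 °C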
TNAP inh hiacc = TNAP (human) inhibition, high acceptor; purified TNAP, CDP-star luminescence, 1 M DEA; inhibition, % at 20 µM; hit rate 0.03% among 200,000; AID 1135;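 active = over 50% inhibition of tissue-nonspecific alkaline phosphatase at 20 µM in the single-dose screen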;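 note: plate controls were DMSO wells for no effect and EDTA-quenched wells as full inhibition for full effect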
* marks the source's active call; other numbers are inactive results; . = no result shown.

SMILES | TNAP inh noacc | HCT116 PTEN-null | TNAP act hiacc | bCat KO growth | L major viab | TNAP inh hiacc
COc1ccc(S(=O)(=O)NCCc2nnc3ccc(SCc4cccnc4)nn23)cc1 | -9 | . | 1 | . | 2 | -2
CCn1c(C)nc2cc(C(=O)OC(C(F)(F)C(F)F)C(F)(F)C(F)F)ccc21 | -9 | 102 | 1 | 96 | 100* | -4
CCn1ncc(CN2CCN(Cc3cccc(OC)c3)C(CCO)C2)c1C (stereo not given) | -9 | . | 1 | . | 0 | -4
CC(Oc1ccccc1)C(=O)N1CCN=C1SCc1ccccc1 (stereo not given) | 1 | . | 1 | . | -2 | -3
COc1ccc(OC)c(S(=O)(=O)Nc2ccc(F)cc2)c1 | -6 | 98 | 1 | 106 | 4 | -1
COc1ccc(C(CCNCc2ccc(F)cc2)c2ccc(F)cc2)cc1 (stereo not given) | -9 | 1.2* | 1 | 1.2* | 72* | -4
CCC(=O)NCCCOc1ccccc1 | -9 | 100 | 1 | 107 | -6 | -5
Cc1ccc2nc(C)cc(Nc3ccc([N+](=O)[O-])cc3)c2c1 | -10 | . | 0.9 | . | 101* | 9
CC1Sc2n(c3ccccc3[n+]2C)N=C1c1ccccc1 (stereo not given) | -6 | 10 | 1 | 10 | 99* | -3
O=C1CCC(C(=O)N2CCCC(C(=O)c3ccc4c5c(cccc35)CC4)C2)=NN1 (stereo not given) | -5 | . | 1 | . | 1 | -3
Cc1[nH]nc(-c2ccc(O)c(C)c2O)c1Oc1ccccc1 | 72* | 80 | 1.1 | 81 | -2 | -8
CCOC(=O)c1c(NC(=O)COc2ncnc3ccccc23)sc(C)c1CC | 7 | 82 | 1 | 86 | 16 | 4
COc1ccc(Cl)c(Cn2c(NCCCN(C)C)nc3c2c(=O)n(C)c(=O)n3C)c1 | 2 | 109 | 1 | 88 | 100* | -1
CCCCNCCOCCSc1ccc(Cl)cc1 | -9 | 75 | 1 | 68 | 99* | -3
CCOc1cc(CNc2ncc(-c3ccc(OC)cc3)n2C)ccc1O | -6 | 103 | 1 | 97 | 65* | -3
Cc1ccccc1/C(N)=N/OC(=O)N1c2ccccc2Sc2ccccc21 | -8 | 56 | 1 | 49 | 93* | 1
Cc1[nH]c2ccc(-c3nnc(SCC(=O)NCc4ccco4)n3Cc3ccccc3)cc2c1C | -27 | 65 | 1.1 | 86 | 97* | -7
C=C(C)COc1ccc(-c2[nH]ncc2-c2ccc(Br)cc2)c(O)c1 | 5 | 2.2* | 1 | 1.8* | 1 | 3
Cc1ccc(NC(=O)Cc2nc(CSc3nnc(-c4ccc5c(c4)OCO5)o3)cs2)cc1 | 9 | 86 | 1.1 | 74 | 87* | -8
Cc1nn(-c2ccccc2)c(N2CCCC2)c1/C=N/NC(=O)c1cc(-c2cccnc2)nc2ccccc12 | -14 | 36 | 1 | 37 | 29 | -2
Cc1oc(-c2cc(F)ccc2F)nc1CN1CCN(C)C(=O)[C@@H]1C | -10 | . | 1 | . | 2 | -4
CCN(CC)S(=O)(=O)c1ccc(-c2nnc(SCC(=O)N3c4ccccc4CC3C)n2CC)cc1 (stereo not given) | -18 | 56 | 1 | 58 | 91* | -2
C=C(C)Cn1c(-c2ccc(OC)cc2)nc2ccccc21 | -8 | 61 | 1 | 66 | 55* | 1
COc1ccc(-c2nc3ccccc3n2Cc2ccc(C)cc2)cc1 | -12 | 60 | 1 | 61 | 82* | -3
O=C(Nc1nnc(-c2cccs2)o1)C1CC1 | 2 | . | 1 | . | -3 | -1
SMILES | TNAP inh noacc | HCT116 PTEN-null | TNAP act hiacc | bCat KO growth | L major viab | TNAP inh hiacc
Oc1cccc(/C=N/Nc2cc(N3CCCC3)nc(N3CCCC3)n2)c1 | -30 | 11 | 1 | 31 | 97* | -3
O=C(COC(=O)CNC(=O)c1ccccc1)Nc1ccc(F)c([N+](=O)[O-])c1 | -10 | . | 1 | . | -7 | -2
CC1CCCC(C)N1CC(O)COCC1COc2ccccc2O1 (stereo not given) | 2 | 93 | 1 | 85 | 52* | -5
O=C(NCCNC(=O)c1cc(OCC(F)(F)F)ccc1OCC(F)(F)F)Nc1ccc(Cl)cc1 | -2 | 10 | 0.9 | 5.4* | 27 | 6
COC(=O)CSc1nc2cc(C)ccc2cc1C#N | -14 | 81 | 1 | 85 | 6 | 0
Cc1cc(NC(=O)c2cc(C(C)C)on2)nn1Cc1ccc(Cl)cc1 | 26 | 36 | 1.1 | 16 | 71* | -7
OCC1(CCc2ccccc2)CCN(Cc2cc(F)ccc2-n2cccn2)CC1 | -3 | . | 1.1 | . | 18 | -5
CCn1c(-c2ccc(-c3ccccc3)cc2)c[nH]c1=S | 19 | 68 | 1.1 | 71 | 16 | -14
Cc1cccc(N(CC(=O)NCCSCc2ccco2)S(=O)(=O)c2ccccc2)c1 | -5 | 49 | 1 | 49 | 61* | -2
COc1ccc(O[C@H]2C=C[C@@H](c3ccccc3)O[C@@H]2COC(=O)CCC(C)=NO[C@@H]2O[C@H](COC(C)=O)[C@@H](OC(C)=O)[C@H](OC(C)=O)[C@H]2OC(C)=O)cc1 | -4 | 72 | 1 | 72 | -3 | -1
COc1ccc(CCN(C(=O)C(F)(F)F)C(C(=O)NC2CCCCC2)c2ccc(C)s2)cc1 (stereo not given) | -14 | 93 | 1 | 88 | 68* | -5
Cc1ccc(NC(=O)/C(=C/c2cccs2)NC(=O)c2ccco2)cc1 | -8 | 100 | 1 | 91 | -3 | 0
CCOC(=O)CN1C(=O)CCSc2ccc(Cl)cc21 | -6 | . | 1 | . | -3 | -2
NNC(=O)C1CCCN1S(=O)(=O)c1ccc(Cl)cc1 (stereo not given) | -4 | . | 1 | . | 11 | 2
CCn1ncc(NC(=S)Nc2ccc3c(c2)OCO3)c1C(N)=O | -14 | . | 1.1 | . | -4 | -6
CCN(CC)CCNc1ccc2nnc(CCNS(=O)(=O)c3ccc(C)cc3)n2n1 | -3 | . | 0.9 | . | -6 | 6
Cc1nn(-c2ccccc2)c(/N=C/c2ccccc2O)c1-c1ccccc1 | -8 | 100 | 1.1 | 99 | -9 | -6
O=C(OCCN1CCCCC1)c1ccc(O)cc1 | -9 | 104 | 1 | 97 | -1 | -2
C=C(C)CN1CCN(c2c(CCC#N)c(C)c(C#N)c3nc4ccccc4n23)CC1 | -21 | 3.1* | 1 | 2.9* | 0 | -2
COCCn1c(C)cc(C(=O)COC(=O)c2ccc([N+](=O)[O-])o2)c1C | -12 | . | 1 | . | 75* | 0
O=C(C1CC1)N1CCN(C(c2ccccc2)c2ccccc2)CC1 | -5 | 99 | 1 | 103 | 12 | 2
COc1ccc(-c2noc(-c3ccccc3C(=O)Nc3cccnc3)n2)cc1 | -8 | 80 | 1 | 86 | 22 | -1
CCN(CC)S(=O)(=O)c1cc(NC(=O)C(C)N2CCN(Cc3ccc4c(c3)OCO4)CC2)ccc1C (stereo not given) | -8 | 45 | 1 | 32 | 88* | -2
O=C(Nc1cccc(F)c1)NC1CCN(Cc2ccccc2)CC1 | -8 | . | 1.1 | . | 56* | -7
O=C(/C=C/c1cccc(C(F)(F)F)c1)Nc1cccc(C(F)(F)F)c1 | 9 | 2.3* | 1 | 3.8* | 96* | -1
CC1CN(C2CCN(S(=O)(=O)Cc3ccccc3)CC2)CC(C)O1 (stereo not given) | -7 | 104 | 1.1 | 103 | 91* | -7
